Reference: ChEMBL document CHEMBL1926627, “Synthesis and evaluation of novel modified γ-lactam prostanoids as EP4 subtype-selective agonists” (Bioorg Med Chem, 2012)

Columns and labels:
[1] = molecular target: T1, Prostaglandin E2 receptor EP1 subtype (Mus musculus, UniProt P35375); assay: Displacement of [3H]-PGE2 from mouse EP1 receptor expressed in CHO cells after 20 mins by liquid scintillation counter; assay type: cell-based
T1 sequence (P35375 whole entry): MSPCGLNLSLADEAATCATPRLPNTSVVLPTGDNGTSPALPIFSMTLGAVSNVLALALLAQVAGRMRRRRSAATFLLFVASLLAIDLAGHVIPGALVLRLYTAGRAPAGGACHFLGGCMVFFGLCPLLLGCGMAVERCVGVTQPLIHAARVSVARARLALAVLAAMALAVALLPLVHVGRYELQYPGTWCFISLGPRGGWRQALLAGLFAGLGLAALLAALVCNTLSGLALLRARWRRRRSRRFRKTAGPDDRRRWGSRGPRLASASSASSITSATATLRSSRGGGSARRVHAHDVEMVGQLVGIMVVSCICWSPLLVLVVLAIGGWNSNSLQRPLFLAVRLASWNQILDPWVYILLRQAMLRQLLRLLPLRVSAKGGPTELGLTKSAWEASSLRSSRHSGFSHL
Procedure, shortened: (§1)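 Membranes from CHO cells stably expressing mouse EP1–4, incubated with 2.5 nM [³H]PGE₂ and test compound at various concentrations in 10 mM KH₂PO₄–KOH, 1 mM EDTA, 10 mM MgCl₂, 0.1 mM NaCl, pH 6.0. Incubated 25 °C, 60 min (EP1: 20 min). Filtration on GF/B, ice-cold buffer wash, scintillation counting. Nonspecific binding with excess unlabeled PGE₂. IC50 from regression curve; Ki = IC50/(1+[L]/Kd).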

[2] = molecular target: Prostaglandin E2 receptor EP2 subtype (Mus musculus, UniProt Q62053); assay: Displacement of [3H]-PGE2 from mouse EP2 receptor expressed in CHO cells after 60 mins by liquid scintillation counter; assay type: cell-based; procedure, shortened: as §1
[3] = molecular target: T2, Prostaglandin E2 receptor EP3 subtype (Mus musculus, UniProt P30557); assay: Displacement of [3H]-PGE2 from mouse EP3 receptor expressed in CHO cells after 60 mins by liquid scintillation counter; assay type: cell-based; procedure, shortened: as §1
T2 sequence (P30557 whole entry): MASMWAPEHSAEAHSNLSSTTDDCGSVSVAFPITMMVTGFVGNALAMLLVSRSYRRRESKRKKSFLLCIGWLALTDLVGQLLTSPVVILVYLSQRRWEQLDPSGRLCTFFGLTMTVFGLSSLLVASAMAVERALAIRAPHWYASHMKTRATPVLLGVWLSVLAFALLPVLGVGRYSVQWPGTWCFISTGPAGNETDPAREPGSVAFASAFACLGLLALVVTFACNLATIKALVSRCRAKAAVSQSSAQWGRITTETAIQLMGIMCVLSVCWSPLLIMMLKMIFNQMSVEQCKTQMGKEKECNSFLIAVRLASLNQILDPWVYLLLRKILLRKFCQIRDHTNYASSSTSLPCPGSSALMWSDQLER

[4] = molecular target: Prostaglandin E2 receptor EP4 subtype (Mus musculus, UniProt P32240); assay: Displacement of [3H]-PGE2 from mouse EP4 receptor expressed in CHO cells after 60 mins by liquid scintillation counter; assay type: cell-based; procedure, shortened: as §1
[5] = molecular target: Prostaglandin E2 receptor EP4 subtype (Rattus norvegicus, UniProt P43114); assay: Agonist activity at rat EP4 receptor expressed in CHO cells assessed as cAMP production after 10 mins by radioimmunoassay; assay type: functional, cell-based
Procedure, shortened: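 CHO cells expressing rat EP4 seeded at 1×10^5 cells/well and grown 2 days. Washed with MEM, then 10 min at 37 °C in MEM with 2 µM diclofenac. Preincubated 10 min at 37 °C in assay medium with 1% BSA. Test compound added, 10 min at 37 °C. Stopped with ice-cold 10% trichloroacetic acid. cAMP measured by radioimmunoassay.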

[6] = test system: Rattus norvegicus; assay: Inhibition of LPS induced TNF-alpha production in po dosed Sprague-Dawley rat administered 30 mins before LPS challenge measured after 90 mins by ELISA; assay type: functional
Procedure, shortened: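 Seven-week-old Sprague–Dawley rats dosed orally with compound in sterile saline containing 20% HP-β-CD. LPS (1 mg/mL in sterile saline) given iv at 10 µg/2 mL/kg 30 min later. Blood drawn by aortic puncture into heparinized syringes 90 min after LPS. Plasma taken after centrifugation at 4 °C and frozen. Result given as ED50.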

[7] = test system: Rattus norvegicus; assay: Dose normalized cmax in rat at 1 mg/kg, po; assay type: ADME, organism-based; set-up: dose 1 mg/kg, route oral; conditions: in vivo
Procedure, shortened: (§2)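 Rat PK after 1 mg/kg po and 0.1 mg/kg iv. Cmax and AUC normalized to a 1 mg/kg dose.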

[8] = test system: Rattus norvegicus; assay: Dose normalized AUC in rat at 1 mg/kg, po; assay type: ADME, organism-based; set-up: dose 1 mg/kg, route oral; conditions: in vivo; procedure, shortened: as §2
[9] = Total clearance rat at 0.1 mg/kg, iv and 1 mg/kg, po; assay type: ADME, organism-based; conditions: in vivo
Procedure, shortened: (§3)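 Rat pharmacokinetics measured after 1 mg/kg po and 0.1 mg/kg iv dosing.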

[10] = Volume of distribution at steady state in rat at 0.1 mg/kg, iv and 1 mg/kg, po; assay type: ADME, organism-based; conditions: in vivo, read-out: Vdss; procedure, shortened: as §3
[11] = Oral bioavailability in rat at 1 mg/kg; assay type: ADME, organism-based; conditions: in vivo
[12] = Cmax in rat at 0.1 mg/kg, iv and 1 mg/kg, po; assay type: ADME, organism-based; conditions: in vivo; procedure, shortened: as §3
[13] = AUC in rat at 0.1 mg/kg, iv and 1 mg/kg, po; assay type: ADME, organism-based; conditions: plasma; procedure, shortened: as §3

Prostaglandin E2 receptor EP4 subtype (Mus musculus, UniProt P32240), sequence (P32240 whole entry): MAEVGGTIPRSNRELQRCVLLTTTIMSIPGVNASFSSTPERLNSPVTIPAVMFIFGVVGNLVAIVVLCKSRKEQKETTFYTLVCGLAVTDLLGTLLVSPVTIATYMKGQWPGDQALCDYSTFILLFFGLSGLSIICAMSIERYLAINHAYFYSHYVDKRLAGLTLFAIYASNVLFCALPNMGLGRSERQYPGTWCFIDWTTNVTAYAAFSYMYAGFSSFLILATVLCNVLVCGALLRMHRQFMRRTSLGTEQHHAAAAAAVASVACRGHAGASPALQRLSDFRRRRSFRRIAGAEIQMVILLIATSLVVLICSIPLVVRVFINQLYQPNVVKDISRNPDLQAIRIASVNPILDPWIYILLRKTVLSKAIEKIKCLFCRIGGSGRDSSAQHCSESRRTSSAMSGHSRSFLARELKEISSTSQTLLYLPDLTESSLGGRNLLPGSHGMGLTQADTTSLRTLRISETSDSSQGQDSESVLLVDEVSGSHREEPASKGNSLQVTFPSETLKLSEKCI
Prostaglandin E2 receptor EP4 subtype (Rattus norvegicus, UniProt P43114), sequence (P43114 whole entry): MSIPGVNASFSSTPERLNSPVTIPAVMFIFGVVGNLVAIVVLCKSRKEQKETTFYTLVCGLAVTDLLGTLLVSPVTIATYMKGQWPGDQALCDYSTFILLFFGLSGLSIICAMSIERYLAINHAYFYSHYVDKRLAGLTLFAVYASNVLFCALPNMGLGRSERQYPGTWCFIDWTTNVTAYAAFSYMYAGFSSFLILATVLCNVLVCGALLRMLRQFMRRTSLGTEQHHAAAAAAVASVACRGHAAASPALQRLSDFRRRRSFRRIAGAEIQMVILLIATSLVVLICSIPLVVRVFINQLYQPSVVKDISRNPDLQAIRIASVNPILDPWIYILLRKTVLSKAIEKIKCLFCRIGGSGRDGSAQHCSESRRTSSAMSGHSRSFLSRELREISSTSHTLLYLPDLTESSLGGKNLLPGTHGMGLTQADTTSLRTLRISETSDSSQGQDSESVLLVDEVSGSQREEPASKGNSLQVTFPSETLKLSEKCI
Prostaglandin E2 receptor EP2 subtype, sequence (Q62053 whole entry): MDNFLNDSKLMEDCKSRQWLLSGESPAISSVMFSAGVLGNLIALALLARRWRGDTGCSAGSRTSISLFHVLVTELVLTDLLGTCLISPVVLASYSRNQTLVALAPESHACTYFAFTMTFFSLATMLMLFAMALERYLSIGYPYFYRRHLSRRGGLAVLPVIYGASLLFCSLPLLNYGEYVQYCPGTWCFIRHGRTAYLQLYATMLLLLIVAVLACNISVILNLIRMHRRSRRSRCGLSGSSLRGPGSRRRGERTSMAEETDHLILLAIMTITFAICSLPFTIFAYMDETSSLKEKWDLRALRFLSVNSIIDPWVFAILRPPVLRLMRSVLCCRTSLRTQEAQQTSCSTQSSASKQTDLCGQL

Compound | Ki [1] [nM] | Ki [2] [nM] | Ki [3] [nM] | Ki [4] [nM] | EC50 [5] [nM] | Cmax/dose [7] [ng/mL] | AUC/dose [8] [ng·h/mL] | clearance [9] [mL/min/kg] | Vd [10] [L/kg] | bioavailability [11] [%] | Cmax [12] [ng/mL] | AUC [13] [ng·h/mL] | ED50 [6] [mg/kg]
COCc1cccc(C[C@H](O)/C=C/[C@H]2CCC(=O)N2CCCCCCC(=O)O)c1 | > 10000 | > 10000 | > 10000 | 10 | 15 | 1.6 | 6.4 | 35 | 0.386 | 1.2 |  |  | 1
CCc1cccc(C[C@H](O)/C=C/[C@H]2COC(=O)N2CCSCCCC(=O)O)c1 | 2400 | > 10000 | 2700 | 7.9 | 18 |  |  |  |  |  |  |  | 
CCCc1cccc(C[C@H](O)/C=C/[C@H]2COC(=O)N2CCSCCCC(=O)O)c1 | > 10000 | > 10000 | 1900 | 2.4 | 93 |  |  |  |  |  |  |  | 
O=C(O)CCCSCCN1C(=O)OC[C@@H]1/C=C/[C@@H](O)Cc1cccc(F)c1 | 1200 | > 10000 | 4000 | 20 | 35 |  |  |  |  |  |  |  | 
O=C(O)CCCSCCN1C(=O)OC[C@@H]1/C=C/[C@@H](O)Cc1cccc(Cl)c1 | > 10000 | > 10000 | 630 | 1.5 | 23 |  |  |  |  |  |  |  | 
O=C(O)CCCSCCN1C(=O)OC[C@@H]1/C=C/[C@@H](O)Cc1cccc(-c2ccccc2)c1 | > 10000 | > 10000 | > 10000 | 28 | 450 |  |  |  |  |  |  |  | 
O=C(O)CCCSCCN1C(=O)OC[C@@H]1/C=C/[C@@H](O)Cc1cccc(OC(F)(F)F)c1 | > 10000 | > 10000 | 1700 | 29 | 160 |  |  |  |  |  |  |  | 
COCc1cccc(C[C@H](O)/C=C/[C@H]2COC(=O)N2CCSCCCC(=O)O)c1 | > 10000 | > 10000 | > 10000 | 7.2 | 24 |  |  |  |  |  |  |  | 
O=C(O)CCCSCCN1C(=O)SC[C@@H]1/C=C/[C@@H](O)Cc1ccccc1 | > 10000 | > 10000 | 39 | 0.65 | 4.8 |  |  | 56 | 0.792 | 3.5 | 2.7 | 4 | 1
CCc1cccc(C[C@H](O)/C=C/[C@H]2CSC(=O)N2CCSCCCC(=O)O)c1 | 4600 | > 10000 | 65 | 0.88 | 1.9 |  |  | 75 | 0.538 | 8.6 | 10.4 | 19.5 | 1
CCCc1cccc(C[C@H](O)/C=C/[C@H]2CSC(=O)N2CCSCCCC(=O)O)c1 | > 10000 | > 10000 | 1200 | 0.98 | 6.1 |  |  | 52 | 1.28 | 6.3 | 11.4 | 17.7 | 1
O=C(O)CCCSCCN1C(=O)SC[C@@H]1/C=C/[C@@H](O)Cc1cccc(C(F)(F)F)c1 | > 10000 | > 10000 | 280 | 0.97 | 4.3 |  |  | 51 | 0.512 | 5.5 | 5.3 | 14.6 | 1
O=C(O)CCCCCCN1C(=S)CC[C@@H]1/C=C/[C@@H](O)Cc1ccccc1 | > 10000 | > 10000 | 2300 | 1.5 | 29 |  |  |  |  |  |  |  | 
CCc1cccc(C[C@H](O)/C=C/[C@H]2CCC(=S)N2CCCCCCC(=O)O)c1 | > 10000 | 1100 | 2300 | 0.83 | 9.4 |  |  |  |  |  |  |  | 
CCCc1cccc(C[C@H](O)/C=C/[C@H]2CCC(=S)N2CCCCCCC(=O)O)c1 | > 10000 | 6800 | 2000 | 0.4 | 27 |  |  |  |  |  |  |  | 
O=C(O)CCCCCCN1C(=S)CC[C@@H]1/C=C/[C@@H](O)Cc1cccc(C(F)(F)F)c1 | > 10000 | > 10000 | 450 | 0.38 | 10 |  |  |  |  |  |  |  | 
COCc1cccc(C[C@H](O)/C=C/[C@H]2CCC(=S)N2CCCCCCC(=O)O)c1 | > 10000 | 1400 | 6300 | 2 | 7.3 |  |  | 102 | 0.53 | 12.3 | 6.5 | 20.6 | 3
Cc1cccc(C[C@H](O)/C=C/[C@H]2CCC(=S)N2CCSCCCC(=O)O)c1 | 2800 | 1700 | 980 | 0.5 | 7.7 |  |  | 61 | 1.76 | 9.8 | 3.4 | 29.9 | 1

Second part, led by results:

Ki [1] [nM] | Ki [2] [nM] | Ki [3] [nM] | Ki [4] [nM] | EC50 [5] [nM] | Cmax/dose [7] [ng/mL] | AUC/dose [8] [ng·h/mL] | clearance [9] [mL/min/kg] | Vd [10] [L/kg] | bioavailability [11] [%] | Cmax [12] [ng/mL] | AUC [13] [ng·h/mL] | Compound | ED50 [6] [mg/kg]
> 10000 | 8500 | > 10000 | 8 | 1.3 |  |  |  |  |  |  |  | COCc1cccc(C[C@H](O)/C=C/[C@H]2CCC(=O)N2CCSCCCC(=O)O)c1 | 
> 10000 | 470 | 190 | 2.4 | 1.1 |  |  |  |  |  |  |  | COCc1cccc(C[C@H](O)/C=C/[C@H]2CCC(=O)[C@@H]2CCSCCCC(=O)O)c1 | 
> 10000 | > 10000 | 6400 | 4.2 | 36 |  |  |  |  |  |  |  | O=C(O)CCCSCCN1C(=O)OC[C@@H]1/C=C/[C@@H](O)Cc1ccccc1 | 
4400 | > 10000 | 2800 | 2.5 | 33 |  |  | 47 | 0.291 | 4.5 | 5.4 | 16.1 | Cc1cccc(C[C@H](O)/C=C/[C@H]2COC(=O)N2CCSCCCC(=O)O)c1 | > 1
> 10000 | > 10000 | 1600 | 2 | 12 |  |  | 67 | 0.631 | 6.7 | 3.8 | 16.7 | O=C(O)CCCSCCN1C(=O)OC[C@@H]1/C=C/[C@@H](O)Cc1cccc(C(F)(F)F)c1 | 3
> 10000 | > 10000 | 1800 | 1.5 | 5.7 |  |  |  |  |  |  |  | O=C(O)CCCSCCN1C(=O)SC[C@@H]1/C=C/[C@@H](O)Cc1cccc(F)c1 | 
> 10000 | > 10000 | > 10000 | 1.2 | 2.4 |  |  | 47 | 0.325 | 2 | 2.6 | 6.1 | COCc1cccc(C[C@H](O)/C=C/[C@H]2CSC(=O)N2CCSCCCC(=O)O)c1 | 1
> 10000 | > 10000 | 1700 | 0.69 | 26 |  |  |  |  |  |  |  | O=C(O)CCCCCCN1C(=S)CC[C@@H]1/C=C/[C@@H](O)Cc1cccc(F)c1 | 
> 10000 |  |  |  | 1.4 |  |  |  |  |  |  |  | COCc1cccc(C[C@H](O)/C=C/[C@H]2[C@H](O)CC(=O)[C@@H]2CCSCCCC(=O)O)c1 | 
